Results gathered from unrelated publications.
Each line is one published result; the experiments were not run side by side.
Target: Receptor tyrosine-protein kinase erbB-2 (ERBB2, Homo sapiens, UniProt P04626)

COc1c(Cl)cccc1Nc1c(-c2ccncc2OC[C@@H]2COCCO2)[nH]c2c1C(=O)NCC2 — inhibition (enzyme activity, inhibitor, radiometric; 1 µM): > 80%
CO[C@@H]1[C@H](N(C)C(=O)c2ccccc2)C[C@H]2O[C@]1(C)n1c3ccccc3c3c4c(c5c6ccccc6n2c5c31)C(=O)NC4 — inhibition (enzyme activity, inhibitor; 1 µM): 0%
C#Cc1cnc(Nc2ccnc(CO)c2)nc1Nc1ccccc1S(C)(=O)=NC#N (stereo not shown) — remaining signal (cell-free assay; 1 µM): 86%
C[C@H]1CC[C@H](n2c3cnccc3c3cnc(Nc4ccc5c(n4)CCN(C(=O)CO)C5)nc32)CC1 — remaining binding (binding, competition with immobilised ligand; 1 µM): 100%
C1=C/COCc2cc(ccc2OCCN2CCCC2)Nc2nccc(n2)-c2cccc(c2)COC/1 — remaining binding (binding; 0.1 µM): 100%
CCCCC(=O)Nc1ccc(-c2ccc3ncn(CCC)c(=O)c3c2)cn1 — remaining binding (binding, competition with immobilised ligand; 0.5 µM): 97%
Cc1ccc(NC(=O)c2ccnc(C(F)(F)F)c2)cc1-c1cc(OCCO)nc(N2CCOCC2)c1 — remaining binding (binding, competition with immobilised ligand; 1 µM): 72%
C=CC(=O)N1CCC[C@@H](n2nc(-c3ccc(Oc4ccccc4)cc3)c3c(N)ncnc32)C1 — inhibition (enzyme activity, inhibitor; 1 µM): 100%
COc1ccc2oc(-c3ccc4nc(N)oc4c3)c/c(=N\c3ccccc3NC(=O)CCN)c2c1 — remaining binding (binding; 1 µM): 104%
N#Cc1ccc(NC(=O)Nc2ccccc2)cc1 — remaining binding (cell-free assay, competition with immobilised ligand; 25 µM): 100%
